In ChEMBL document CHEMBL1153760, “Identification and structure-activity relationships of chromene-derived selective estrogen receptor modulators for treatment of postmenopausal symptoms” (J Med Chem, 2009):
Calls of active or inactive are those of the source. The rule behind the calls is not given here.

Experiments:
[1] = tested on: Rattus norvegicus; experiment: Increase in uterine weight in po dosed ovariectomized rat osteopenia model administered daily measured after 2 weeks; type: functional, organism-based
[2] = tested on: Rattus norvegicus; experiment: Estrogenic activity in ovariectomized rat assessed as minor increase in uterine epithelial thickness at 0.1 to 1 mg/kg, po administered daily measured after 6 week by immunohistochemical analysis; type: functional, organism-based
[3] = tested on: Rattus norvegicus; experiment: Decrease in bone resorption in ovariectomized rat assessed as decrease in urine deoxypyridinoline level at 0.1 to 1 mg/kg, po administered daily measured after 2 weeks; type: functional, organism-based
Summary of the method: (§1)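 Adult (>6 months) female rats, housed singly on a casein-based diet, ovariectomized under sterile conditions and anesthesia; 6-14 per group. From 24 h after surgery, daily oral gavage of an aqueous suspension in 0.5% Methocel for 2 or 6 weeks. […] Urine deoxypyridinoline measured as bone-resorption marker.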

[4] = tested on: Rattus norvegicus; experiment: Decrease in plasma cholesterol level in po dosed ovariectomized rat osteopenia model administered daily measured after 2 weeks; type: functional, organism-based
[5] = tested on: Rattus norvegicus; experiment: Increase in vaginal fluidity in ovariectomized rat at 1.4 mg/kg, po administered daily measured after 6 weeks by cytology analysis; type: functional, organism-based; set-up: dose 1.4 mg/kg
[6] = tested on: Rattus norvegicus; experiment: Increase in vaginal secretion in ovariectomized rat at 0.1 to 1 mg/kg, po administered daily measured after 2 weeks by cytology analysis; type: functional, organism-based
Summary of the method: (§2)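 Ovariectomized adult female rats dosed daily by oral gavage (0.5% Methocel suspension) for 2 or 6 weeks from 24 h after surgery. Vaginal fluid collected with a cotton swab and its absolute weight determined per animal.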

[7] = biological target: Estrogen receptor beta (Homo sapiens, UniProt Q92731); experiment: Inhibition of fluormone ES2 binding to estrogen receptor beta after 1 hr by fluorescence polarization assay
Estrogen receptor beta, sequence (Q92731 whole entry): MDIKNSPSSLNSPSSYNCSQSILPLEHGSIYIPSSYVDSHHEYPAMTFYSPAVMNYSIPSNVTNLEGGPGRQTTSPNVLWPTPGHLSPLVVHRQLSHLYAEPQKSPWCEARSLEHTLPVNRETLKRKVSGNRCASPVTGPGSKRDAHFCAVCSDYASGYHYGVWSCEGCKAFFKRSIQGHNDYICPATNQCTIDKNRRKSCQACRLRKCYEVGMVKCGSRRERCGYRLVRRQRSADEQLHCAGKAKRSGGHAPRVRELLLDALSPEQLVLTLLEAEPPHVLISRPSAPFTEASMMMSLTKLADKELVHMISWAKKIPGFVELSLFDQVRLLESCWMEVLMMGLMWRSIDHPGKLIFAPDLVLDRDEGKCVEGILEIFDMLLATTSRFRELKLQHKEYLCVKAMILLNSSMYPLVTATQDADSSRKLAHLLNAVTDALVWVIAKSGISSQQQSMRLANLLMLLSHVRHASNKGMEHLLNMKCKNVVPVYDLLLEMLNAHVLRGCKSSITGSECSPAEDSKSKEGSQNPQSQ

[8] = biological target: T1, Estrogen receptor (Homo sapiens, UniProt P03372); experiment: Displacement of radiolabeled estrogen from estrogen receptor alpha by scintillation counting
T1 sequence (P03372 whole entry): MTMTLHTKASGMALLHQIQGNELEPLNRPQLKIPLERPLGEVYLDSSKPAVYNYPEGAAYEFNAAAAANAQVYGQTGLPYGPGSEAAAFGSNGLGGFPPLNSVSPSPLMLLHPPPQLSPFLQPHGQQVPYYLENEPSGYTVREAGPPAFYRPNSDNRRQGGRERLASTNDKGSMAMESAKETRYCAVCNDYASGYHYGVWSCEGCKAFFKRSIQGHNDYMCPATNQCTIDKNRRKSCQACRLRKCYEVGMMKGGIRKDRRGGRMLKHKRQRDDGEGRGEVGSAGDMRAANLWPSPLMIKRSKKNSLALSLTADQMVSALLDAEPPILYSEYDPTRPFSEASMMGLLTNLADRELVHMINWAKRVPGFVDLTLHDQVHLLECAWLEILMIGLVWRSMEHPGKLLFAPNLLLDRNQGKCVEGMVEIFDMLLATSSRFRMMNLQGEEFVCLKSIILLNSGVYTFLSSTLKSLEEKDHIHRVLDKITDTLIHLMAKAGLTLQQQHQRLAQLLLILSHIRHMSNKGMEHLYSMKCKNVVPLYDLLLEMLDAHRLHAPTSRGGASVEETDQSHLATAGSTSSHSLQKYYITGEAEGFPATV

[9] = biological target: T1, Estrogen receptor; experiment: Antagonist activity at estrogen receptor in human Ishikawa cells assessed as 17-beta-estradiol-induced alkaline phosphatase activity after 3 days by chemiluminescence assay; type: functional, cell-based
[10] = species on record: Rattus norvegicus; experiment: animal or person; type: functional; details: Uterus, 72 h, route oral
[11] = Oral bioavailability in rat at 10 mg/kg administered as single dose by LC-MS/MS analysis; type: ADME, organism-based; details: in vivo
Summary of the method: (§3)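 Single-dose rat pharmacokinetics. IV dosing at 1-3 mg/kg as a solution in 10% β-cyclodextrin; oral gavage at 10 mg/kg as a uniform suspension in 0.5% methylcellulose. Blood (0.5 mL) collected into heparinized tubes by orbital sinus puncture after dosing. Plasma extracted into acetonitrile with an internal standard and analysed by LC-MS-MS against standards to obtain PK parameters.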

[12] = Cmax in rats after 10 mg/kg oral dose; type: ADME, organism-based; set-up: dose 10 mg/kg, route oral; details: rat, in vivo; summary of the method: as §3
[13] = Tmax in rat at 10 mg/kg, po administered as single dose by LC-MS/MS analysis; type: ADME, organism-based; set-up: dose 10 mg/kg, route oral; details: in vivo; summary of the method: as §3
[14] = Half life in rat at 10 mg/kg, po administered as single dose by LC-MS/MS analysis; type: ADME, organism-based; set-up: dose 10 mg/kg, route oral; details: in vivo; summary of the method: as §3
[15] = AUC in rat at 10 mg/kg, po administered as single dose by LC-MS/MS analysis; type: ADME, organism-based; set-up: dose 10 mg/kg, route oral; details: plasma; summary of the method: as §3
[16] = tested on: Rattus norvegicus; experiment: Metabolite Cmax in rats after 10 mg/kg JNJ-1968990 oral dose; type: ADME, organism-based; set-up: dose 10 mg/kg, route oral; details: in vivo; summary of the method: as §3
[17] = tested on: Rattus norvegicus; experiment: Metabolite Cmax in rats after 2 mg/kg JNJ-1968990 intravenous dose; type: ADME, organism-based; set-up: dose 2 mg/kg, route intravenous; details: in vivo; summary of the method: as §3
[18] = tested on: Rattus norvegicus; experiment: Metabolic stability in rat assessed as 2-Methoxy-5R-(-)-[4-(2-piperidin-1-ylethoxy)-phenyl]-11,12-dihydro-5H-6,13-dioxabenzo[3,4]cyclohepta[1,2-a]-naphthalen-8-ol Tmax at 10 mg/kg, po administered as single dose by LC-MS/MS analysis; type: ADME, organism-based; set-up: dose 10 mg/kg, route oral; details: in vivo; summary of the method: as §3
[19] = tested on: Rattus norvegicus; experiment: Metabolic stability in rat assessed as 2-Methoxy-5R-(-)-[4-(2-piperidin-1-ylethoxy)-phenyl]-11,12-dihydro-5H-6,13-dioxabenzo[3,4]cyclohepta[1,2-a]-naphthalen-8-ol Tmax at 2 mg/kg, iv administered as single dose by LC-MS/MS analysis; type: ADME, organism-based; set-up: dose 2 mg/kg, route intravenous; details: in vivo; summary of the method: as §3
[20] = tested on: Rattus norvegicus; experiment: Decrease in bone resorption in ovariectomized rat assessed as decrease in urine deoxypyridinoline level at 0.003 to 0.3 mg/kg, po administered daily measured after 6 weeks; type: functional, organism-based; summary of the method: as §1
[21] = tested on: Rattus norvegicus; experiment: Increase in uterine weight in po dosed ovariectomized rat osteopenia model administered daily measured after 6 weeks; type: functional, organism-based
[22] = tested on: Rattus norvegicus; experiment: Increase in uterine weight in ovariectomized rat osteopenia model at 1 mg/kg, po administered daily measured after 6 weeks; type: functional, organism-based; set-up: dose 1 mg/kg
[23] = tested on: Rattus norvegicus; experiment: Estrogenic activity in ovariectomized rat assessed as increase in uterine epithelial thickness at 0.1 mg/kg, po administered daily measured after 6 week by immunohistochemical analysis; type: functional, organism-based; set-up: dose 0.1 mg/kg
[24] = tested on: Rattus norvegicus; experiment: Estrogenic activity in ovariectomized rat assessed as minor increase in uterine epithelial thickness at 0.001 to 0.3 mg/kg, po administered daily measured after 6 week by immunohistochemical analysis; type: functional, organism-based
[25] = tested on: Rattus norvegicus; experiment: Effect on bone turnover in po dosed ovariectomized rat assessed as prevention of tibial bone loss administered daily measured after 6 weeks by ex vivo peripheral quantitative computerized tomography; type: functional, organism-based
[26] = tested on: Rattus norvegicus; experiment: Effect on bone turnover in ovariectomized rat assessed as prevention of tibial bone density at 0.3 mg/kg, po administered daily measured after 6 weeks by ex vivo peripheral quantitative computerized tomography; type: functional, organism-based; set-up: dose 0.3 mg/kg
[27] = tested on: Rattus norvegicus; experiment: Decrease in plasma cholesterol level in ovariectomized rat osteopenia model at 0.01 to 0.1 mg/kg, po administered daily measured after 6 weeks; type: functional; set-up: scale not given: the % may be the effect or the level left; details: dose mg/kg 0.01-0.1
[28] = tested on: Rattus norvegicus; experiment: Decrease in plasma cholesterol level in ovariectomized rat osteopenia model at 0.003 to 0.3 mg/kg, po administered daily measured after 2 weeks; type: functional, organism-based
[29] = tested on: Rattus norvegicus; experiment: Decrease in plasma cholesterol level in ovariectomized rat osteopenia model at 0.03 mg/kg, po administered daily measured after 6 weeks; type: functional; set-up: scale not given: the % may be the effect or the level left
[30] = tested on: Rattus norvegicus; experiment: Decrease in plasma cholesterol level in ovariectomized rat osteopenia model at 0.3 mg/kg, po administered daily measured after 6 weeks; type: functional; set-up: scale not given: the % may be the effect or the level left
[31] = tested on: Rattus norvegicus; experiment: Increase in vaginal fluidity in po dosed ovariectomized rat administered daily measured after 2 weeks […]; type: functional, organism-based; summary of the method: as §2
[32] = tested on: Rattus norvegicus; experiment: Increase in vaginal fluidity in ovariectomized rat at 0.1 mg/kg, po administered daily measured after 6 weeks by cytology analysis; type: functional, organism-based; set-up: dose 0.1 mg/kg; summary of the method: as §2
[33] = tested on: Rattus norvegicus; experiment: Decrease in tail skin temperature rise in morphine-addicted Sprague-Dawley rat hot flush model at 0.01 to 10 mg/kg, po administered daily measured for 60 mins after naloxone-induced morphine withdrawal; type: functional, organism-based
Summary of the method: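 Ovariectomized adult female Sprague-Dawley rats (3 months), 8-25 per group; oral gavage starting 6 days post-ovariectomy, sesame oil vehicle, suspension. Morphine given sc at 75 and 150 mg on treatment days 3 and 5. On the last day, under ketamine (80 mg/kg, im), tail thermistor; baseline about 20 min, then naloxone 2.0 mg/kg sc and tail skin temperature recorded 60 min. Multiple comparisons at each time point.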

[34] = Cmax in rats after 2 mg/kg intravenous dose; type: ADME, organism-based; set-up: dose 2 mg/kg, route intravenous; details: rat, in vivo; summary of the method: as §3
[35] = Tmax in rat at 2 mg/kg, iv administered as single dose by LC-MS/MS analysis; type: ADME, organism-based; set-up: dose 2 mg/kg, route intravenous; details: in vivo; summary of the method: as §3
[36] = Half life in rat at 2 mg/kg, iv administered as single dose by LC-MS/MS analysis; type: ADME, organism-based; set-up: dose 2 mg/kg, route intravenous; details: in vivo; summary of the method: as §3
[37] = AUC in rat at 2 mg/kg, iv administered as single dose by LC-MS/MS analysis; type: ADME, organism-based; set-up: dose 2 mg/kg, route intravenous; details: plasma; summary of the method: as §3

## COc1ccc2c(c1)OCCC1=C2[C@@H](c2ccc(OCCN3CCCCC3)cc2)Oc2cc(O)ccc21
[1]
  Activity: inactive
[2]
  Activity: Active
[3]
  Activity: Active
[4]
  Activity: Active
[5]
  Activity: Active
[6]
  Activity: inactive
[7]
  IC50: 99 nM
[8]
  IC50: 5.8 nM
[9]
  IC50: 76 nM
[10]
  inhibition in vivo at 1 mg/kg: 130%
[11]
  bioavailability: 61%
[12]
  Cmax: 228 ng/mL
[13]
  Tmax: 6 h
[14]
  half-life: 18.6 h
[15]
  AUC: 6730 ng·h/mL
[16]
  Cmax_metabolite: 91.4 ng/mL
[17]
  Cmax_metabolite: 15.2 ng/mL
[18]
  Tmax: 8 h
[19]
  Tmax: 8 h

## COc1ccc2c(c1)O[C@H](c1ccc(OCCN3CCCCC3)cc1)C1=C2CCOc2cc(OC)ccc21
[20]
  Activity: Active
[21]
  Activity: Dose-dependent effect
[22]
  Activity: inactive
[23]
  Activity: Active
[24]
  Activity: Active
[25]
  Activity: Dose-dependent effect
[26]
  Activity: Active
[27]
  Activity: 60%
[28]
  Activity: Active
[29]
  Activity: 50%
[30]
  Activity: 50%
[31]
  Activity: Dose-dependent effect
[32]
  Activity: Active
[33]
  Activity: Active
[7]
  IC50: Not Active
[8]
  IC50: 64 nM
[9]
  IC50: 1740 nM
[10]
  inhibition in vivo at 1 mg/kg: 121%
[11]
  bioavailability: 30.8%
[12]
  Cmax: 168 ng/mL
[13]
  Tmax: 5 h
[14]
  half-life: 7.2 h
[15]
  AUC: 2270 ng·h/mL
[34]
  Cmax: 1040 ng/mL
[35]
  Tmax: 4.8 min
[36]
  half-life: 5.82 h
[37]
  AUC: 1390 ng·h/mL
